Experimental data reported in ChEMBL document CHEMBL1147589, “Abeta aggregation inhibitors. Part 1: Synthesis and biological activity of phenylazo benzenesulfonamides” (Bioorg Med Chem Lett, 2004).

Key:
Rattus norvegicus [1] = species on record: Rattus norvegicus; assay: Effective concentration required to inhibit A-beta-40 fibril formation […]; type: functional
In short: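 Thioflavin-T binding assay of Aβ40 aggregation. Aβ40 (25) was incubated with the compound at various concentrations in 50 mM TBS, pH 7.4, at 37 °C for 2 days. Fluorescence was read at Ex 450/Em 482 and scaled to Aβ40 alone (100%). EC50 is the concentration inhibiting aggregation by 50%. Values are averages of three separate experiments.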

Rattus norvegicus [2] = species on record: Rattus norvegicus; assay: Evaluated for neurotoxicity by inhibition of neuron viability in rat cortical neurons expressed as IC50; type: functional
In short: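 Cortical neurons were incubated with the compound at various concentrations, and viability was measured by MTT reduction with OD at 600 nm on an ELISA reader. IC50 is the concentration inhibiting neuron viability by 50%. Values are averages of three separate experiments.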

[3] = Therapeutic index expressed as the ratio of IC50 to EC50; conditions: rat; read-out: Therapeutic index
In short: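 Therapeutic index = IC50/EC50. IC50 is the concentration inhibiting neuron viability by 50% in the MTT reduction assay on cortical neurons. EC50 is the concentration inhibiting Aβ40 aggregation by 50% in the thioflavin-T assay (25 Aβ40, TBS pH 7.4, 37 °C, 2 days). Both were determined at various compound concentrations in three separate experiments.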

SMILES | EC50 (Rattus norvegicus [1]) [µM] | IC50 (Rattus norvegicus [2]) [µM] | selectivity ratio [3]
Nc1ccc(/N=N/c2ccc(S(N)(=O)=O)cc2)cc1 | 100 | > 100 | 
NS(=O)(=O)c1ccc(/N=N/c2ccc(NCS(=O)(=O)O)cc2)cc1 | 77.2 | > 100 | > 1.29
CSc1cc(N)ccc1/N=N/c1ccc(S(N)(=O)=O)cc1 | 56.8 | > 100 | > 1.76

Now from value to compound, other results behind:

EC50 (Rattus norvegicus [1]) [µM] | SMILES | IC50 (Rattus norvegicus [2]) [µM] | selectivity ratio [3]
12.9 | CN(C)c1ccc(/N=N/c2ccc(S(N)(=O)=O)cc2)cc1 | > 100 | > 7.75
15.1 | CCN(CC)CCNc1ccc(/N=N/c2ccc(S(N)(=O)=O)cc2)c2ccccc12 | 22.1 | 1.47
